From ChEMBL document CHEMBL1157580, “Interaction of (benzylidene-hydrazono)-1,4-dihydropyridines with beta-amyloid, acetylcholine, and butyrylcholine esterases” (Bioorg Med Chem, 2010)
The source made the active and inactive calls. The calls are words filed in the database; no cut-off is given here.

Assays:
[1] = Octanol-water partition coefficient, log P at pH 7.4 by RP-HPLC; type: physicochemical
Method in brief: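 Reversed-phase HPLC on an endcapped RP18 column (5 µm). Eluent methanol/phosphate buffer pH 7.4 (70/30) with 0.02% N,N-dimethylhexylamine, 1.0 ml flow. Analytes at 4 µg/ml in methanol, run in duplicate. Capacity factors converted to log P through a calibration against 2-phenylethanol, benzene, dimethylaniline, toluene, biphenyl and anthracene.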

[2] = molecular target: Acetylcholinesterase (Electrophorus electricus, UniProt O42275); assay: Inhibition of electric eel AChE by modified Ellman's method
Acetylcholinesterase, sequence (O42275 whole entry): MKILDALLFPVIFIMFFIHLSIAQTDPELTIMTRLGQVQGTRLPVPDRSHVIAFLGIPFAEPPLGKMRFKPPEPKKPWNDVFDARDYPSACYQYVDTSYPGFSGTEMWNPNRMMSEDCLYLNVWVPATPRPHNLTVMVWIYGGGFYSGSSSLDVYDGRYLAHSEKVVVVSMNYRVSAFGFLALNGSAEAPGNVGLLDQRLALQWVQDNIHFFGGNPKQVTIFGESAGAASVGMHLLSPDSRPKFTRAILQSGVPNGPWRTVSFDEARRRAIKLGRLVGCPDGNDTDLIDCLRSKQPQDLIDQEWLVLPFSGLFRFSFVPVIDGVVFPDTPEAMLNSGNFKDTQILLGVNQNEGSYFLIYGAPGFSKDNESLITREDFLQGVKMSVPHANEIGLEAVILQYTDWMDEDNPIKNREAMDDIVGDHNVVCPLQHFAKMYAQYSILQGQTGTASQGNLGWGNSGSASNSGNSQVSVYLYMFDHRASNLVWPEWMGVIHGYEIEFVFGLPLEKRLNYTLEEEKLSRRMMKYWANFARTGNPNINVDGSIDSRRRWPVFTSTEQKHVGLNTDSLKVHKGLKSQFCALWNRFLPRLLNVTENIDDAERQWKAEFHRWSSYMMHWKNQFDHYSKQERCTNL
Method in brief: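 Ellman-based assay. IC50 is the concentration giving 50% loss of AChE activity, reported as mean ± SEM from n = 3-6 experiments.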

[3] = molecular target: Cholinesterase (Equus caballus, UniProt P81908); assay: Inhibition of horse serum BuChE by modified Ellman's method
Cholinesterase, sequence (P81908 whole entry, the tested form may be a part): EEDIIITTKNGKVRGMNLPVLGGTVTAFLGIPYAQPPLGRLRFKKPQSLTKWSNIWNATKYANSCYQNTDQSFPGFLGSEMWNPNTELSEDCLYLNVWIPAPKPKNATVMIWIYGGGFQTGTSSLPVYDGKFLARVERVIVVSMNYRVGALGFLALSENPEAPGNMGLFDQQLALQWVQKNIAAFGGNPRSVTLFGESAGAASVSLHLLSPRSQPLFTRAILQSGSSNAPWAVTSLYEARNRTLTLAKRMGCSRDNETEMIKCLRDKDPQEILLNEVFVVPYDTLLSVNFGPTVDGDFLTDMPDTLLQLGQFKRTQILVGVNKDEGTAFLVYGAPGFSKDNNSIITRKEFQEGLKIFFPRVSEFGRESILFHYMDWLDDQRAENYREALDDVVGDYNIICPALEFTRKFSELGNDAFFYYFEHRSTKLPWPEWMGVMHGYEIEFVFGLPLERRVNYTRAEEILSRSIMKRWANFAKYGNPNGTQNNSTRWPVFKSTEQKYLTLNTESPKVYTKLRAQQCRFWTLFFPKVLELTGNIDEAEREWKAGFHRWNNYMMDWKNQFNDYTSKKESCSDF

[4] = Inhibition of fibril formation of amyloid beta (1-40) catalytic domain containing HHQKLVFFAED sequence at 0.5 mM by thioflavin T assay
[5] = Induction of fibril destruction of amyloid beta (1-40) catalytic domain containing HHQKLVFFAED sequence by modified thioflavin T assay
[6] = Inhibition of amyloid beta (1-40) fibril formation by thioflavin T formation assay
Method in brief: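 HFIP-pretreated Aβ film taken up in DMSO as a 2 mM stock, stored at -20 °C for at most three days. Diluted to 100 µM final peptide in 25 mM NaH2PO4, 120 mM NaCl, 3 µM thioflavin T, 0.02% NaN3, pH 7.4. Inhibitors at 0.005–0.5 mM. Incubated at 37 °C. Fluorescence read at excitation 450 nm, emission 482 nm.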

[7] = Inhibition of fibril formation of amyloid beta (1-40) catalytic domain containing HHQKLVFFAED sequence by thioflavin T assay
[8] = Dissociation constant, pKa at pH 7.4; type: physicochemical
Method in brief: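 Potentiometric titration: compound dissolved in 0.15 M KCl for constant ionic strength, with 30% dioxane or 80% methanol as co-solvent modifier. pH brought to 1.8 with 0.5 M HCl, then titrated with 0.5 M KOH. Dissociation constants determined at several modifier levels and pKa obtained by extrapolation of the calibration line. Electrode calibrated by blank titrations of 0.15 M KCl.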

[9] = Partition coefficient, log P at pH 5 by shake flask method; type: physicochemical; details: octanol/water
Method in brief: (§1)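 Shake flask with octanol and phosphate buffer at the stated pH, each phase pre-saturated with the other overnight. Compound at 10^-5 mol/l in buffer-saturated octanol, absorbance (A0) read between 314 and 360 nm. Equal volumes shaken 4 h at 37 °C, left overnight, then centrifuged. Aqueous-layer absorbance (A1) read; log P = log((A0−A1)/A1).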

[10] = Partition coefficient, log P at pH 6 by shake flask method; type: physicochemical; details: octanol/water; method in brief: as §1
[11] = Partition coefficient, log P at pH 7 by shake flask method; type: physicochemical; details: octanol/water; method in brief: as §1
[12] = Partition coefficient, log P at pH 7.4 by shake flask method; type: physicochemical; details: octanol/water; method in brief: as §1

SMILES	logP [1]	IC50 [2] [µM]	IC50 [3] [µM]	inhibition [4] [%]	Activity [5]	IC50 [6] [µM]	IC50 [7] [µM]	pKa [8]	logD [9]	logD [10]	logD [11]	logD [12]	inhibition [6]	inhibition [7]
Cn1ccc(=N/N=C/c2c(Cl)cccc2Cl)cc1	3.4	739	11	60	inactive	–	–	–	–	–	–	–	–	–
Nc1ccc(O)cc1 [4-AMINOPHENOL]	–	–	–	–	–	90	83	–	–	–	–	–	–	–
Clc1cccc(Cl)c1/C=N/N=c1ccn(CCCc2ccccc2)cc1	3.7	5.66	10	–	Dose-dependent effect	–	–	8.7	0.7	0.9	1.3	3.2	Active	Dose-dependent effect
Clc1cccc(Cl)c1/C=N/N=c1ccn(Cc2ccccc2)cc1	3.5	17.4	8	–	Dose-dependent effect	–	–	–	–	–	–	–	–	–
Clc1cccc(Cl)c1/C=N/N=c1ccn(Cc2c(Cl)cccc2Cl)cc1	4	6.4	–	–	Dose-dependent effect	–	–	–	0.8	1.5	2.2	3.4	Active	–
Clc1cccc(Cl)c1/C=N/N=c1ccn(CCc2ccccc2)cc1	3.9	56.7	9	–	Dose-dependent effect	–	–	–	–	–	–	–	–	Dose-dependent effect
Clc1cccc(Cl)c1CO/N=C/c1cc[n+](CCCc2ccccc2)cc1	–	0.18	2.78	–	–	–	–	–	–	–	–	–	Active	Active
Clc1cccc(Cl)c1CON=C1CCN(CCCc2ccccc2)CC1	4.3	12	> 100	–	–	–	–	5.7	–	–	–	–	–	–
Clc1cccc(Cl)c1CO/N=C/C1CCN(CCCc2ccccc2)CC1	3.6	19.1	–	–	–	–	–	7.1	–	–	–	–	–	–
Clc1cccc(Cl)c1CO/N=C/c1cc[n+](CCC[n+]2ccc(/C=N/OCc3c(Cl)cccc3Cl)cc2)cc1.[Br-].[Br-]	0.65	0.34	1.83	–	–	–	–	–	–	–	–	–	Active	Active
